Here are results for two compounds from ChEMBL document CHEMBL5543129, “Peptide Inhibitor Targeting the Extraterminal Domain in BRD4 Potently Suppresses Breast Cancer Both In Vitro and In Vivo” (J Med Chem, 2024).

Active and inactive are the calls of the source. The calls are words filed in the database; no cut-off is given here. Square brackets hold non-standard residues; d marks the D form. Peptide text beside a SMILES is read from it. Hyp = O=C(O)[C@@H]1C[C@@H](O)CN1; Ahx = NCCCCCC(=O)O

Data set [1] deals with Mus musculus. In words: Downregulation of c-Myc mRNA expression in BALB/c mouse tumor xenografted with human MCF7 cells at 25 mg/kg, ip administered every 2 days by RT-qPCR analysis. It is filed as functional, organism-based. In outline:
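Female BALB/c nude mice (4–6 weeks) implanted subcutaneously with 5 × 10^6 cells in PBS. For MCF7 grafts, estrogen (E2, 10–2 M) is brushed on every 2 days. Treatment starts at ~50 mm3 after randomization, with peptide in normal saline ip every 2 days. Tumour mRNA is measured by RT-qPCR.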
For orientation: Xenograft models place foreign cells or tissue in a host animal.

The subject of data set [2] is MCF7. In words: Antitumor activity against human MCF7 cells xenografted in BALB/c nude mouse assessed as reduction in tumor volume at 12.5 mg/kg, ip administered every 2 days in presence of 2.5 mg/kg fulvestrant. It is filed as functional, organism-based. The procedure, abridged:
(§1)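 MCF7 xenografts in female BALB/c nude mice on E2 (10^-2 M, every 2 days), randomised at ~50 mm3. Peptide 12.5 mg/kg ip every 2 days with fulvestrant 2.5 mg/kg sc (DMSO/corn oil 1:10) every 6 days. Caliper volume (1/2 × L × W²); tumours weighed at the end.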

Data set [3] relates to Mus musculus. Description: Downregulation of N-myc mRNA expression in BALB/c mouse tumor xenografted with human MCF7 cells at 25 mg/kg, ip administered every 2 days by RT-qPCR analysis. It is filed as functional, organism-based.
Data set [4] can be described thus: Toxicity in BALB/c mouse xenografted with human MCF7 cells assessed as change in heart weight at 12.5 mg/kg, ip administered every 2 days in presence of 50 mg/kg JQ1. It is filed as organism-based. The conditions noted are these: in vivo, 48 h.
Data set [5] deals with MDA-MB-231. In words: Downregulation of c-Myc gene expression in human MDA-MB-231 cells at 10 uM incubated for 6 hrs by RT-qPCR analysis. It is filed as functional, cell-based. In outline: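 Cells treated with peptide (10 μM) for 6 h; c-Myc, N-myc and CCND1 mRNA measured by RT-qPCR. Three biological repeats.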
Data set [6] can be described thus: Downregulation of BRD4 protein expression in BALB/c mouse tumor xenografted with human MCF7 cells assessed as fold change in remaining BRD4 level at 25 mg/kg, ip administered every 2 days by immunoblotting analysis. It is filed as functional. The procedure, abridged:
(§2)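 Tumours taken from xenograft mice dosed with peptide at 25 mg/kg ip every 2 days. […] Three repeats.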

Data set [7] concerns MCF7. Description: Antitumor activity against human MCF7 cells xenografted in BALB/c nude mouse assessed as reduction in tumor weight at 12.5 mg/kg, ip administered every 2 days in presence of 2.5 mg/kg fulvestrant. It is filed as functional, organism-based. In outline:
as §1

The subject of data set [8] is MDA-MB-231. In words: Antitumor activity against human MDA-MB-231 cells xenografted in BALB/c nude mouse assessed as reduction in tumor weight at 12.5 mg/kg, ip administered every 2 days in presence of 50 mg/kg JQ1. It is filed as functional, organism-based. The procedure, abridged: (§3)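 Female BALB/c nude mice given 5 × 10^6 cells sc (MCF7 mice with E2 10^-2 M every 2 days), randomised at ~50 mm3. Peptide 12.5 mg/kg ip (saline) every 2 days, plus JQ1 50 mg/kg ip (DMSO/10% HPBCD 1:10) every 2 days or iJMJD6 12.5 mg/kg ip (DMSO/PBS 1:20). Caliper volume every 2 days; tumours weighed at the end.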

Data set [9] can be described thus: Downregulation of JMJD6 protein expression in BALB/c mouse tumor xenografted with human MCF7 cells assessed as fold change in remaining JMJD6 level at 25 mg/kg, ip administered every 2 days by immunoblotting analysis. It is filed as functional. The procedure, abridged: as §2
Data set [10] in a line: Downregulation of BRD4 protein expression in human MCF7 cells assessed as fold change in remaining BRD4 level at 10 uM incubated for 24 hrs by immunoblotting analysis (reference value: 1). It is filed as functional. In outline:
(§4)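 Cells treated with peptide (10 μM) for 24 h. Lysates in Tris/NaCl/EDTA/1% Triton X-100, run on 10% SDS-PAGE and immunoblotted with ECL detection. β-actin as loading control. Three repeats, quantified against untreated cells.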

The nature of data set [11]: Downregulation of […] protein expression in human MCF7 cells assessed as fold change in remaining c-Myc level at 10 uM incubated for 24 hrs by immunoblotting analysis (reference value: 1). It is filed as functional. The procedure, abridged: as §4
(In general: A western blot detects proteins with antibodies after separation by electrophoresis.)

The test system of data set [12] is MDA-MB-231. In words: Antitumor activity against human MDA-MB-231 cells xenografted in BALB/c nude mouse assessed as reduction in tumor volume at 12.5 mg/kg, ip administered every 2 days in presence of 50 mg/kg JQ1. It is filed as functional, organism-based. The procedure, abridged:
as §3

In data set [13] the test system is MDA-MB-231. Description: Inhibition of colony formation in human MDA-MB-231 cells at 10 uM incubated for 2 weeks in presence of JMJD6 inhibitor by crystal violet staining based assay. It is filed as functional, cell-based. In outline:
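Cells are seeded at 1 × 10^3/well and treated with peptide (10 μM) for 2 weeks, alone or with JQ1 5 μM, iJMJD6 10 μM, ICI 2.5 μM, or tamoxifen 3 μM (tamoxifen-resistant lines). Colonies are stained with crystal violet, dissolved in 10% acetic acid, and read at 590 nm. Three biological repeats.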

Data set [14] deals with Mus musculus. Description: Downregulation of N-myc mRNA expression in BALB/c mouse tumor xenografted with human MDA-MB-231 cells at 25 mg/kg, ip administered every 2 days by RT-qPCR analysis. It is filed as functional, organism-based.
Data set [15] can be described thus: Toxicity in BALB/c mouse xenografted with human […] cells assessed as change body weight at 12.5 mg/kg, ip administered every 2 days in presence of 50 mg/kg JQ1. It is filed as organism-based. The conditions noted are these: in vivo, 48 h. The procedure, abridged:
(§5)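 Female BALB/c nude mice (4–6 weeks) carried sc MDA-MB-231 xenografts (5 × 10^6 cells) and were randomized at about 50 mm3. Peptide (12.5 mg/kg ip in saline) and JQ1 (50 mg/kg ip, DMSO/10% HPBCD 1:10) were given every 2 days, alone or combined. Body weight was recorded, and heart, liver, spleen, lung and kidney morphology and weight were assessed.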

Data set [16] is described as follows: Toxicity in BALB/c mouse xenografted with human MDA-MB-231 cells assessed as change in heart morphology at 12.5 mg/kg, ip administered every 2 days in presence of 50 mg/kg JQ1. It is filed as organism-based. The conditions noted are these: in vivo, 48 h. In outline: as §5
Data set [17] relates to MCF7. Description: Inhibition of cell migration in human MCF7 cells at 10 uM incubated for 24 hrs in presence of 5 uM JQ1 by inverted microscopic assay. It is filed as functional, cell-based. In outline:
(§6)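 Cells are seeded at 5 × 10^5/well and scratched at 80–90% confluence. They are kept in serum-free medium with peptide (10 μM); partner agents are JQ1 5 μM, iJMJD6 10 μM, or ICI 2.5 μM. Wound area is imaged by inverted microscope at 0 and 12 or 24 h. Wound closure % = (A0−A1)/A0 × 100. Three biological repeats.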

Data set [18] deals with Mus musculus. Description: Downregulation of JMJD6 mRNA expression in BALB/c mouse tumor xenografted with human MDA-MB-231 cells at 25 mg/kg, ip administered every 2 days by RT-qPCR analysis. It is filed as functional, organism-based.
Data set [19] can be described thus: Downregulation of CCND1 protein expression in BALB/c mouse tumor xenografted with human MCF7 cells assessed as fold change in remaining CCND1 level at 25 mg/kg, ip administered every 2 days by immunoblotting analysis. It is filed as functional. The procedure, abridged: as §2
In data set [20] the test system is MCF7. In words: Inhibition of cell migration in human MCF7 cells at 10 uM incubated for 24 hrs in presence of JMJD6 inhibitor by inverted microscopic analysis. It is filed as functional, cell-based. The procedure, abridged: as §6

Regarding `CC[C@H](C)[C@H](NC(=O)[C@H](Cc1ccc(O)cc1)NC(=O)[C@@H]1C[C@@H](O)CN1C(=O)[C@H](C)NC(=O)[C@@H](NC(=O)CCCCCNC(=O)[C@H](CCC(=O)O)NC(=O)CNC(=O)[C@H](CS)NC(=O)[C@H](CCCCN)NC(=O)[C@H](Cc1ccccc1)NC(=O)[C@H](CCCCN)NC(=O)[C@H](CCC(N)=O)NC(=O)[C@H](CC(N)=O)NC(=O)[C@H](CCCNC(=N)N)NC(=O)[C@H](CCCNC(=N)N)NC(=O)[C@H](CCCNC(=N)N)NC(=O)[C@H](CCCNC(=N)N)NC(=O)[C@H](CCC(N)=O)NC(=O)[C@H](CCCNC(=N)N)NC(=O)[C@H](CCCNC(=N)N)NC(=O)[C@H](CCCCN)NC(=O)[C@H](CCCCN)NC(=O)[C@H](CCCNC(=N)N)NC(=O)CNC(=O)[C@@H](N)Cc1ccc(O)cc1)[C@@H](C)CC)C(=O)O` (H-YGRKKRRQRRRRNQKFKCGE[Ahx]IA[Hyp]YI-OH), the result in [1], in [2], in data set [3], in [5], in data set [7] and in data set [8] was Active. In addition, the result in [12] and in [14] was Active. Besides, the Activity result in data set [4], in data set [15] and in [16] was “Non-Toxic” in each case. Also, the “fold change (FC)” value is recorded as 0.16 in data set [6]; 0.4 in data set [9]; 0.63 in data set [10]; 0.53 in data set [11]; 0.09 in [19]. Further, the inhibition result in data set [13], in [17] and in data set [20] was “Active” in each case. In [18], the result was inactive.

For H-YGRKKRRQRRRRNQKFKCGE-OH, the result in data set [1], in data set [2], in data set [3], in [5], in [7] and in [8] was Active. Also, the outcome in data set [12] and in data set [14] was Active. Further, the Activity entry in data set [4], in [15] and in data set [16] was “Non-Toxic” in each case. Moreover, the “fold change (FC)” value amounted to 0.54 in data set [6]; 0.71 in data set [9]; 1.14 in data set [10]; 0.45 in [11]; 0.11 in data set [19]. The inhibition result in data set [13], in [17] and in [20] was “Active” throughout. Also, in data set [18], the result was inactive.
